Reference: paper PMC4152390 (Neuropharmacology, 2014)

Tests used:
DAT = DAT (Rattus norvegicus, UniProt P23977); test: [3H]dopamine uptake inhibition in rat brain synaptosomes; type: biochemical; conditions: selectivity from uptake IC50 values at DAT and SERT
Procedure, shortened: (§1)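 Synaptosomes came from male Sprague-Dawley rats: striatum for DAT, and whole brain minus striatum and cerebellum for NET and SERT. Uptake ran in pH 7.4 Krebs-phosphate buffer (pargyline, BSA, ascorbate) with test compound, [3H]dopamine, [3H]norepinephrine or 5 nM [3H]serotonin, and unlabeled blockers of competing transporters. It was stopped by filtration and counted by scintillation.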

ICR mice [1] = test: Locomotor activity; type: in vivo, mouse; conditions: for Doses producing significant increases in beam breaks compared to saline for the duration of the session (all time points): i.p., 10-min bins of 60-min session
Procedure, shortened: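 Male ICR mice got a single i.p. dose of test compound or saline (sterile saline vehicle, 10 ml/kg), n=8 per dose and n=16 for saline. Each was placed at once into a clear open-field chamber (47×25.5×22 cm) for a 60-min blinded session. Beam breaks were counted per 10-min bin and analysed by mixed-model ANOVA (time within, dose between), with p<0.05.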

SERT = SERT (Rattus norvegicus, UniProt P31652); test: [3H]serotonin uptake inhibition in rat brain synaptosomes; type: biochemical; conditions: for IC50: read-out: [3H]Serotonin uptake, IC50 at SERT, rat brain synaptosomes (whole brain minus striatum and cerebellum), 5 nM [3H]serotonin, mean±SD, n=3
Sequence of SERT (P31652 whole entry): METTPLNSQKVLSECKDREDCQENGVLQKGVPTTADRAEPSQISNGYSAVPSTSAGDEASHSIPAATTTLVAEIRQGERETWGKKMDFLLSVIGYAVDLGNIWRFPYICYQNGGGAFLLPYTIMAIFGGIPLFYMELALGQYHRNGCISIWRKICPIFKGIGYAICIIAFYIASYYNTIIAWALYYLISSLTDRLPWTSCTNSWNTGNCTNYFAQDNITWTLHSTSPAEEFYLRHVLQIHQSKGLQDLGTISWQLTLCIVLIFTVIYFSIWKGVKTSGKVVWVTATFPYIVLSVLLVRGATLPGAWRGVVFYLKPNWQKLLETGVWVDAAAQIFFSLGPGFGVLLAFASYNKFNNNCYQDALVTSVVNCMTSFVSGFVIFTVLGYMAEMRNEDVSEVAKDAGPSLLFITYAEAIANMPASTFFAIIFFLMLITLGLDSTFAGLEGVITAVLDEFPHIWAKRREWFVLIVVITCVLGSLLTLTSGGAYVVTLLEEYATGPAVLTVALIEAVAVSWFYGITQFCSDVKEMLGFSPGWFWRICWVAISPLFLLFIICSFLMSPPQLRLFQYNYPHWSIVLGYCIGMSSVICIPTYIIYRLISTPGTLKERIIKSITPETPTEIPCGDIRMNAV
Procedure, shortened: as §1

NET = NET (Rattus norvegicus, UniProt Q63380); test: [3H]norepinephrine uptake inhibition in rat brain synaptosomes; type: biochemical; conditions: read-out: [3H]Norepinephrine uptake, IC50 at NET; rat brain synaptosomes (whole brain minus striatum and cerebellum); 10 nM [3H]norepinephrine; mean±SD, n=3
Sequence of NET (Q63380 1-617): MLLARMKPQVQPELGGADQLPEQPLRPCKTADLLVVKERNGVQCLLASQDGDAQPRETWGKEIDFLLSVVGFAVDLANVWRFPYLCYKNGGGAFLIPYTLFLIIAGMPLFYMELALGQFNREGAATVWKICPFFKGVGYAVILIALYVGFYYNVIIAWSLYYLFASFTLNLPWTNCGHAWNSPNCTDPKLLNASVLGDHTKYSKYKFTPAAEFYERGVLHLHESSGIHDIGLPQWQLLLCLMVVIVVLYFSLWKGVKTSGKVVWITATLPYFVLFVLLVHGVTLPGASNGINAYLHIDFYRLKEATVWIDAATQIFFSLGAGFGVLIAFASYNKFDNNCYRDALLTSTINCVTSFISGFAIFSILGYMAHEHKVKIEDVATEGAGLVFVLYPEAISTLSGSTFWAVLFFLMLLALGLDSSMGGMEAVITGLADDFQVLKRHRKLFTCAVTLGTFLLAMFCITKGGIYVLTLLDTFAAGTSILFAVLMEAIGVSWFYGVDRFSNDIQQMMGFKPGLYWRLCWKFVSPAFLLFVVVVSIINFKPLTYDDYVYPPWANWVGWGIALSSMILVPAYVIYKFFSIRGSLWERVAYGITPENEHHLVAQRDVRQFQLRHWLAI
Procedure, shortened: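 Rats killed by CO2; synaptosomes from whole brain minus striatum and cerebellum. Unlabeled blockers were added to prevent uptake by competing transporters. Tissue was added to Krebs-phosphate buffer (pH 7.4; 0.05 mM pargyline, 1 mg/mL BSA and ascorbic acid) containing test compound and [3H]norepinephrine. Rapid GF/B filtration, scintillation counting, % control uptake.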

DAT, NET and SERT = conditions: ref Baumann et al., 2013b; cited from earlier work
ICR mice [2] = test: Locomotor activity with SCH23390 antagonist pretreatment; type: in vivo, mouse; conditions: SCH23390 0.03 mg/kg s.c., 60 min session
Procedure, shortened: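 In weeks 5 and 7, ICR mice got SCH23390 (0.03 mg/kg) or saline s.c. 30 min before an i.p. challenge with test compound or saline. Groups given the highest FOB dose were excluded, and the vehicle group was split between pretreatments. Total beam breaks were analysed by two-way ANOVA (dose × pretreatment).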

ICR mice [3] = test: Functional observational battery; type: in vivo, mouse; conditions: i.p., 15 min post-injection, p<0.0033
Procedure, shortened: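 Male ICR mice (n=8 per group; a single saline group of n=16) got one i.p. dose of test compound in sterile saline (10 ml/kg). A modified EPA functional observational battery was scored 15 min post-injection by a blinded technician in weeks 2–3. Each measure was analysed by Kruskal–Wallis ANOVA by ranks, corrected for ties, with corrected alpha p<0.0033.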

Sequence of DAT (P23977 whole entry): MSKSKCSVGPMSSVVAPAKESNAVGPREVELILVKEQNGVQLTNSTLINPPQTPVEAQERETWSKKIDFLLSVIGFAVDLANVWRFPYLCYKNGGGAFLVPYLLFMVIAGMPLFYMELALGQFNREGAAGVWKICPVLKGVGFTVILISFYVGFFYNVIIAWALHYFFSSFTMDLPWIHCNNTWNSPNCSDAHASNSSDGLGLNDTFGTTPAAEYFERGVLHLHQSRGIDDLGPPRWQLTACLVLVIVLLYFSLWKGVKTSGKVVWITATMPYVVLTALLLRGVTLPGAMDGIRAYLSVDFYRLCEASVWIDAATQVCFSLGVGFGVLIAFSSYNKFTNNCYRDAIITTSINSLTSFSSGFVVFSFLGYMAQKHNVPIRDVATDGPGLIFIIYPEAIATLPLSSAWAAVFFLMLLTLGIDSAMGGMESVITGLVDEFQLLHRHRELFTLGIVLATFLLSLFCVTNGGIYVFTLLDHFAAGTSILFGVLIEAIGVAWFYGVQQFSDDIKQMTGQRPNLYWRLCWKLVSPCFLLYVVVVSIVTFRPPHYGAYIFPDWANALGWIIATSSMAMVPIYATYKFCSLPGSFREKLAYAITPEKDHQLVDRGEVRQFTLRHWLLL

CCCC(C(=O)c1ccc2c(c1)OCO2)N1CCCC1 (centres unmarked) [MDPV, 3,4-methylenedioxypyrovalerone]
DAT/SERT ratio (DAT): 806
Doses producing significant increases in beam breaks compared to saline for the duration of the session (all time points) (ICR mice [1]): 1.0 to 3.0 mg/kg
fold weaker at blocking uptake of serotonin than catecholamine uptake (SERT; SERT versus DAT and NET uptake IC50): more than 100 fold
IC50 (SERT): 3300 ± 485 nM
IC50 (NET): 25.9 ± 5.6 nM
Activity in the release assay (DAT, NET and SERT): not active

CN1CCc2cc(Cl)c(O)cc2[C@@H](c2ccccc2)C1 [SCH23390]
Effect of SCH23390 plus saline on activity compared to saline/saline group (ICR mice [2]): did not significantly affect activity

CC(C(=O)c1ccccc1)N1CCCC1 (stereo not drawn) [α-PPP, α-pyrrolidinopropiophenone]
DAT/SERT ratio (DAT): >51
Time from session start with significantly increased beam breaks (ICR mice [1]; 10.0 mg/kg i.p., 60-min session): 50 min
Doses producing significant increases in beam breaks compared to saline for the duration of the session (all time points) (ICR mice [1]): 30.0 mg/kg
IC50 (SERT): > 10000 nM
IC50 (NET): 445 ± 39.2 nM
Grooming: direction of difference from saline and doses at which significant (ICR mice [3]): 30 mg/kg

CCCC(C(=O)c1ccccc1)N1CCCC1 (stereo not drawn) [α-PVP, α-pyrrolidinovalerophenone]
DAT/SERT ratio (DAT): >781
Postinjection interval with significantly increased beam breaks (ICR mice [1]; 1.0 mg/kg i.p., 60-min session): 20 to 50 min
Doses producing significant increases in beam breaks compared to saline for the duration of the session (all time points) (ICR mice [1]): 3.0 to 10.0 mg/kg
IC50 (SERT): > 10000 nM
IC50 (NET): 14.2 ± 1.2 nM

CCC(C(=O)c1ccccc1)N1CCCC1 (stereo not drawn) [α-PBP, α-pyrrolidinobutiophenone]
DAT/SERT ratio (DAT): >159
Time from session start with significantly increased beam breaks (ICR mice [1]; 3.0 mg/kg i.p., 60-min session): 40 min
Doses producing significant increases in beam breaks compared to saline for the duration of the session (all time points) (ICR mice [1]): 10.0 mg/kg
IC50 (SERT): > 10000 nM
IC50 (NET): 91.5 ± 12.8 nM
